Key:
Type in all cases: functional
SF-268 = assay: Cytotoxicity against human SF268 cells after 48 hrs by SRB assay; settings: SF-268, 48 h
Summary of the method: (§1)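 NCI 60-cell-line screen. Cells preincubated 24 h at 37 °C, 5% CO2; time-zero plates TCA-fixed. Compounds dissolved in DMSO and tested at five concentrations (100, 10, 1.0, 0.1, 0.01 µM) for 48 h continuous exposure. Adherent cells fixed with cold TCA (10% final), then SRB stained; absorbance at 515 nm. GI50, TGI and LC50 calculated from growth relative to time-zero and untreated controls.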

SF-539 = assay: Cytotoxicity against human SF539 cells after 48 hrs by SRB assay; settings: SF-539, 48 h; for CC50: read-out: LC50 (the source's name); summary of the method: as §1
BT-549 = assay: Cytotoxicity against human BT549 cells after 48 hrs by SRB assay; settings: BT-549, 48 h; summary of the method: as §1
UACC-62 = assay: Cytotoxicity against human UACC62 cells after 48 hrs by SRB assay; settings: UACC-62, 48 h; for CC50: read-out: LC50 (the source's name)
Summary of the method: (§2)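 NCI 60-cell screen. Cells grew 24 h (37 °C, 5% CO2) before compound was added. Compounds were in DMSO and diluted in medium with gentamicin, then tested at five levels (100, 10, 1.0, 0.1, 0.01 µM) with 48 h continuous exposure. Adherent cells were fixed with TCA (10% final) and stained with 0.4% SRB, absorbance read at 515 nm. A time-zero plate was included. LC50 is the concentration giving 50% loss of protein relative to time zero.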

HOP-92 = assay: Cytotoxicity against human HOP92 cells after 48 hrs by SRB assay; settings: HOP-92, 48 h; summary of the method: as §1
UACC-257 = assay: Cytotoxicity against human UACC257 cells after 48 hrs by SRB assay; settings: UACC-257, 48 h; summary of the method: as §2
HCC 2998 = assay: Cytotoxicity against human HCC2998 cells after 48 hrs by SRB assay; settings: HCC 2998, 48 h; summary of the method: as §1
HCT-15 = assay: Cytotoxicity against human HCT15 cells after 48 hrs by SRB assay; settings: HCT-15, 48 h; summary of the method: as §1
NCI-H226 = assay: Cytotoxicity against human NCI-H226 cells after 48 hrs by SRB assay; settings: NCI-H226, 48 h; summary of the method: as §1
SF-295 = assay: Cytotoxicity against human SF295 cells after 48 hrs by SRB assay; settings: SF-295, 48 h; summary of the method: as §1
HCT-116 = assay: Cytotoxicity against human HCT116 cells after 48 hrs by SRB assay; settings: HCT-116, 48 h; summary of the method: as §1
SNB-75 = assay: Cytotoxicity against human SNB75 cells after 48 hrs by SRB assay; settings: SNB-75, 48 h; summary of the method: as §2
CCRF-CEM = assay: Cytotoxicity against human CCRF-CEM cells after 48 hrs by SRB assay; summary of the method: as §1
IGROV-1 = assay: Cytotoxicity against human IGROV1 cells after 48 hrs by SRB assay; settings: IGROV-1, 48 h; summary of the method: as §1
NCI-H23 = assay: Cytotoxicity against human NCI-H23 cells after 48 hrs by SRB assay; settings: NCI-H23, 48 h; for CC50: read-out: LC50 (the source's name); summary of the method: as §1
SR = assay: Cytotoxicity against human SR cells after 48 hrs by SRB assay; summary of the method: as §2
TK-10 = assay: Cytotoxicity against human TK10 cells after 48 hrs by SRB assay; settings: TK-10, 48 h; summary of the method: as §2
ACHN = assay: Cytotoxicity against human ACHN cells after 48 hrs by SRB assay; settings: for CC50: read-out: LC50 (the source's name); summary of the method: as §1
MDA-MB-231 = assay: Cytotoxicity against human MDA-MB-231 cells after 48 hrs by SRB assay; settings: MDA-MB-231, 48 h; summary of the method: as §1
PC-3 = assay: Cytotoxicity against human PC3 cells after 48 hrs by SRB assay; settings: PC-3, 48 h; summary of the method: as §1
LOX IMVI = assay: Cytotoxicity against human LOXIMVI cells after 48 hrs by SRB assay; summary of the method: as §1
Hs-578T = assay: Cytotoxicity against human Hs578T cells after 48 hrs by SRB assay; summary of the method: as §1
Plasmodium falciparum = assay: Antimalarial activity against Plasmodium falciparum NF54 infected in human serum at 20 ug/ml after 48 hrs by fluorometric method
Summary of the method: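 Asynchronous P. falciparum NF54 at 1.5–2% parasitemia, 5% hematocrit in RPMI with 10% human serum, exposed 48 h at 37 °C under 90% N2/5% CO2/5% O2 at the stated concentration; parasite DNA stained with ethidium bromide after proteinase K lysis; viability % = (Flu treated − medium)/(Flu untreated − medium) ×100; triplicate.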

HOP-62 = assay: Cytotoxicity against human HOP62 cells after 48 hrs by SRB assay; settings: HOP-62, 48 h; summary of the method: as §1
T47D = assay: Cytotoxicity against human T47D cells after 48 hrs by SRB assay; summary of the method: as §2
SN12C = assay: Cytotoxicity against human SN12C cells after 48 hrs by SRB assay; summary of the method: as §1
MDA-MB-468 = assay: Cytotoxicity against human MDA-MB-468 cells after 48 hrs by SRB assay; settings: MDA-MB-468, 48 h; summary of the method: as §1
MDA-MB-435 = assay: Cytotoxicity against human MDA-MB-435 cells after 48 hrs by SRB assay; settings: MDA-MB-435, 48 h; summary of the method: as §1
NCI/ADR-RES = assay: Cytotoxicity against human NCI/ADR-RES cells after 48 hrs by SRB assay; settings: for CC50: read-out: LC50 (the source's name); summary of the method: as §1
MOLT-4 = assay: Cytotoxicity against human MOLT4 cells after 48 hrs by SRB assay; settings: MOLT-4, 48 h; summary of the method: as §1
CAKI-1 = assay: Cytotoxicity against human Caki1 cells after 48 hrs by SRB assay; settings: CAKI-1, 48 h; summary of the method: as §1
HT-29 = assay: Cytotoxicity against human HT-29 cells after 48 hrs by SRB assay; settings: HT-29, 48 h; summary of the method: as §1
RPMI-8226 = assay: Cytotoxicity against human RPMI8226 cells after 48 hrs by SRB assay; settings: RPMI-8226, 48 h; summary of the method: as §1

Compound: COc1ccc(C2CC(c3ccc(Nc4ccnc5cc(Cl)ccc45)cc3)=NN2C=O)cc1 (centres undefined)
- GI50 (SF-268): > 100 µM
- LC50 (SF-268): > 100 µM
- GI50 (SF-539): > 100 µM
- CC50 (SF-539): > 100 µM
- GI50 (BT-549): 10.9 µM
- LC50 (50% net cell kill vs time zero) (BT-549): > 100 µM
- GI50 (UACC-62): 5.99 µM
- CC50 (UACC-62): > 100 µM
- LC50 (concentration killing 50% of cells) (HOP-92): > 100 µM
- GI50 (UACC-257): 4.39 µM
- LC50 (UACC-257): > 100 µM
- GI50 (HCC 2998): 18.1 µM
- LC50 (HCC 2998): > 100 µM
- GI50 (HCT-15): 2.97 µM
- LC50 (concentration killing 50% of cells relative to time zero) (HCT-15): > 100 µM
- GI50 (NCI-H226): > 100 µM
- LC50 (50% lethal concentration) (NCI-H226): > 100 µM
- GI50 (SF-295): 24.8 µM
- LC50 (SF-295): > 100 µM
- GI50 (HCT-116): 9.97 µM
- LC50 (HCT-116): > 100 µM
- GI50 (SNB-75): > 100 µM
- LC50 (50% net cell kill) (SNB-75): > 100 µM
- GI50 (CCRF-CEM): 2.71 µM
- LC50 (concentration killing 50% of cells relative to time zero) (CCRF-CEM): > 100 µM
- GI50 (IGROV-1): 43.1 µM
- LC50 (concentration killing 50% of cells relative to time zero) (IGROV-1): > 100 µM
- GI50 (NCI-H23): 5.06 µM
- CC50 (NCI-H23): > 100 µM
- GI50 (SR): 2.83 µM
- LC50 (SR): > 100 µM
- GI50 (TK-10): 20.9 µM
- LC50 (concentration giving 50% cell loss vs time zero) (TK-10): > 100 µM
- GI50 (ACHN): 7.02 µM
- CC50 (ACHN): > 100 µM
- GI50 (MDA-MB-231): 20.1 µM
- LC50 (concentration killing 50% of cells present at time zero) (MDA-MB-231): > 100 µM
- GI50 (PC-3): 9.43 µM
- LC50 (PC-3): > 100 µM
- GI50 (LOX IMVI): 2.32 µM
- LC50 (LOX IMVI): > 100 µM
- GI50 (Hs-578T): > 100 µM
- LC50 (50% net cell kill) (Hs-578T): > 100 µM
- inhibition at 20 µg/mL (Plasmodium falciparum): 0%
- GI50 (HOP-62): 43.7 µM
- LC50 (50% lethal concentration) (HOP-62): > 100 µM
- GI50 (T47D): 1.38 µM
- LC50 (concentration giving 50% cell kill relative to time zero) (T47D): > 100 µM
- GI50 (SN12C): 12.6 µM
- LC50 (50% net cell kill relative to time zero) (SN12C): > 100 µM
- GI50 (MDA-MB-468): 1 µM
- LC50 (MDA-MB-468): > 100 µM
- GI50 (MDA-MB-435): 1.72 µM
- LC50 (MDA-MB-435): > 100 µM
- GI50 (NCI/ADR-RES): 7.04 µM
- CC50 (NCI/ADR-RES): > 100 µM
- GI50 (MOLT-4): 2.54 µM
- LC50 (MOLT-4): > 100 µM
- GI50 (CAKI-1): > 100 µM
- LC50 (CAKI-1): > 100 µM
- GI50 (HT-29): 3.81 µM
- LC50 (HT-29): > 100 µM
- GI50 (RPMI-8226): 2.71 µM
- LC50 (concentration killing 50% of cells) (RPMI-8226): > 100 µM

Compound: COc1cc(C2CC(c3ccc(Nc4ccnc5cc(Cl)ccc45)cc3)=NN2C=O)cc(OC)c1OC (centres undefined)
- GI50 (SF-268): 28 µM
- LC50 (SF-268): > 100 µM
- GI50 (SF-539): 2.75 µM
- CC50 (SF-539): 37.6 µM
- GI50 (BT-549): 1.91 µM
- LC50 (50% net cell kill vs time zero) (BT-549): 8.23 µM
- GI50 (UACC-62): 2.2 µM
- CC50 (UACC-62): 59.3 µM
- GI50 (HOP-92): 1.83 µM
- LC50 (concentration killing 50% of cells) (HOP-92): > 100 µM
- GI50 (UACC-257): 2.84 µM
- LC50 (UACC-257): 55.4 µM
- GI50 (HCC 2998): 5.52 µM
- LC50 (HCC 2998): > 100 µM
- GI50 (HCT-15): 3.56 µM
- LC50 (concentration killing 50% of cells relative to time zero) (HCT-15): > 100 µM
- GI50 (NCI-H226): 34.5 µM
- LC50 (50% lethal concentration) (NCI-H226): > 100 µM
- GI50 (SF-295): 5.63 µM
- LC50 (SF-295): > 100 µM
- GI50 (HCT-116): 3.21 µM
- LC50 (HCT-116): > 100 µM
- GI50 (SNB-75): 5.19 µM
- LC50 (50% net cell kill) (SNB-75): > 100 µM
- GI50 (CCRF-CEM): 1.82 µM
- LC50 (concentration killing 50% of cells relative to time zero) (CCRF-CEM): > 100 µM
- GI50 (IGROV-1): 22.3 µM
- LC50 (concentration killing 50% of cells relative to time zero) (IGROV-1): > 100 µM
- GI50 (NCI-H23): 20.4 µM
- CC50 (NCI-H23): > 100 µM
- GI50 (SR): 2.58 µM
- LC50 (SR): > 100 µM
- GI50 (TK-10): 3.09 µM
- LC50 (concentration giving 50% cell loss vs time zero) (TK-10): 38.6 µM
- GI50 (ACHN): 3.24 µM
- CC50 (ACHN): 47 µM
- GI50 (MDA-MB-231): 4.39 µM
- LC50 (concentration killing 50% of cells present at time zero) (MDA-MB-231): > 100 µM
- GI50 (PC-3): 11.7 µM
- LC50 (PC-3): > 100 µM
- GI50 (LOX IMVI): 1.89 µM
- LC50 (LOX IMVI): 7.83 µM
- GI50 (Hs-578T): 3.24 µM
- LC50 (50% net cell kill) (Hs-578T): > 100 µM
- inhibition at 20 µg/mL (Plasmodium falciparum): 5.8%
- GI50 (HOP-62): 4.13 µM
- LC50 (50% lethal concentration) (HOP-62): 96.1 µM
- GI50 (T47D): 2.33 µM
- LC50 (concentration giving 50% cell kill relative to time zero) (T47D): > 100 µM
- GI50 (SN12C): 4.37 µM
- LC50 (50% net cell kill relative to time zero) (SN12C): > 100 µM
- GI50 (MDA-MB-468): 1.83 µM
- LC50 (MDA-MB-468): 40.9 µM
- GI50 (MDA-MB-435): 2.1 µM
- LC50 (MDA-MB-435): > 100 µM
- GI50 (NCI/ADR-RES): 7.88 µM
- CC50 (NCI/ADR-RES): > 100 µM
- GI50 (MOLT-4): 3.36 µM
- LC50 (MOLT-4): > 100 µM
- GI50 (CAKI-1): 5.47 µM
- LC50 (CAKI-1): > 100 µM
- GI50 (HT-29): 2.83 µM
- LC50 (HT-29): > 100 µM
- GI50 (RPMI-8226): 2.56 µM
- LC50 (concentration killing 50% of cells) (RPMI-8226): > 100 µM

Reference: ChEMBL document CHEMBL2417469, “Synthesis of novel analogs of 2-pyrazoline obtained from [(7-chloroquinolin-4-yl)amino]chalcones and hydrazine as potential antitumor and antimalarial agents” (Eur J Med Chem, 2013)
